ChEMBL document CHEMBL1125566, “N-methylcarbamate derivatives of ellipticine and olivacine with cytotoxic activity against four human lung cancer cell lines” (J Med Chem, 1992)

What was measured:
Type in all cases: functional, cell-based
NCI-H69 [1] = test: Compound was evaluated for inhibitory activity against H69 human lung cancer cell line
Summary of the method: (§1)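 SCLC floating cultures, grown in RPMI 1640 at 37 °C under 5% CO2, disaggregated by gentle pipetting, collected by sedimentation, and plated at 8000 cells/well. Drug (DMSO, then BSA and phosphate buffer dilutions) applied for 1 h, then centrifuged and washed twice with RPMI 1640. After 4 days at 37 °C, MTT was added for 4 h and formazan in DMSO read at 540 nm. IC50 is 50% growth inhibition.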

NCI-H358 [2] = test: Compound was evaluated for inhibitory activity against H 358 human lung cancer cell line
Summary of the method: (§2)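 Non-SCLC adherent cells, grown in RPMI 1640 at 37 °C under 5% CO2, trypsinized, resuspended in RPMI-1640/2% FBS, and plated at 2500 cells/well. Drug (DMSO, then BSA and phosphate buffer dilutions) applied for 1 h, then centrifuged and washed twice. Cells were kept 4 days at 37 °C, given MTT for 4 h, formazan dissolved in DMSO, and read at 540 nm. IC50 is the concentration giving 50% growth inhibition.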

NCI-H460 [3] = test: Compound was evaluated for inhibitory activity against H 460 human lung cancer cell line; summary of the method: as §2
NCI-H417 [4] = test: Compound was evaluated for inhibitory activity against N 417 human lung cancer cell line; summary of the method: as §1
NCI-H69 [5] = test: Cytotoxicity against H69 human lung cancer cell line; summary of the method: as §1
NCI-H417 [6] = test: Cytotoxicity against N 417 human lung cancer cell line; summary of the method: as §1
NCI-H358 [7] = test: Cytotoxicity against H 358 human lung cancer cell line; summary of the method: as §2
NCI-H460 [8] = test: Cytotoxicity against H 460 human lung cancer cell line; summary of the method: as §2

SMILES | IC50 (NCI-H69 [1]) | IC50 (NCI-H358 [2]) | IC50 (NCI-H460 [3]) | IC50 (NCI-H417 [4]) | IC50 (NCI-H69 [5]) | IC50 (NCI-H417 [6]) | IC50 (NCI-H358 [7]) | IC50 (NCI-H460 [8])
COc1ccc2[nH]c3c(C)c4ccnc(C=O)c4cc3c2c1 | 1800 nM | 1500 nM | 1800 nM | 900 nM |  |  |  | 
COc1ccc2[nH]c3c(C)c4ccnc(CO)c4cc3c2c1 |  |  |  |  | 1300 nM | 1300 nM | 1300 nM | 1900 nM
CNC(=O)OCc1c2ccncc2c(C)c2c1[nH]c1ccc(OC)cc12 |  |  |  |  | 220 nM | 90 nM | 100 nM | 60 nM
COc1ccc2[nH]c3c(C)c4ccnc(C)c4cc3c2c1 | 1200 nM | 2100 nM | 2100 nM | 1800 nM |  |  |  | 
Cc1c2ccncc2c(C)c2c1[nH]c1ccc(O)cc12 |  |  |  |  | 1700 nM | 3500 nM | 5800 nM | 2800 nM
CNC(=O)OCc1c2ccncc2c(C)c2c1[nH]c1ccccc12 |  |  |  |  | 860 nM | 330 nM | 190 nM | 170 nM
Cc1c2ccncc2c(C)c2c1[nH]c1ccccc12 [ELLIPTECINE] | 1800 nM | 200 nM | 510 nM | 870 nM |  |  |  | 
Cc1nccc2c(C)c3[nH]c4ccccc4c3cc12 | 1700 nM | 2300 nM | 1800 nM | 3400 nM |  |  |  | 
CNC(=O)OCc1c2cnccc2c(C)c2[nH]c3ccc(OC)cc3c12 |  |  |  |  | 170 nM | 40 nM | 90 nM | 20 nM
COc1ccc2[nH]c3c(C)c4ccnc(COC(C)=O)c4cc3c2c1 |  |  |  |  | 1400 nM | 2800 nM | 2000 nM | 1700 nM
Cc1c2cnccc2c(CO)c2[nH]c3ccc(O)cc3c12 |  |  |  |  | 1600 nM | 1800 nM | 1500 nM | 950 nM
Cc1c2cc[n+](C)cc2c(C)c2c1[nH]c1ccc(O)cc12 [ELLIPTINIUM] | > 48000 nM | > 48000 nM | > 48000 nM | > 48000 nM |  |  |  | 
COc1cccc2c1C(=O)c1c(O)c3c(c(O)c1C2=O)C[C@@](O)(C(=O)CO)C[C@@H]3O[C@H]1C[C@H](N)[C@H](O)[C@H](C)O1 [DOXORUBICIN] | 870 nM | 620 nM | 230 nM | 230 nM |  |  |  | 
CNC(=O)OCc1nccc2c(C)c3[nH]c4ccc(OC)cc4c3cc12 |  |  |  |  | 140 nM | 100 nM | 110 nM | 70 nM
